Laboratory results as given in ChEMBL document CHEMBL1127454, “Differential inhibition of aminopeptidase A and aminopeptidase N by new beta-amino thiols” (J Med Chem, 1994).

biological target: Glutamyl aminopeptidase (Oryctolagus cuniculus); assay: Inhibition of aminopeptidase A (APA)

Row | Ki [nM] | SMILES
1 | 140 | N[C@H](CS)CCC(=O)O

biological target: T1, Aminopeptidase N (Sus scrofa, UniProt P15145); assay: Inhibitory potency was measured on aminopeptidase N (APN)
T1 sequence (P15145 whole entry): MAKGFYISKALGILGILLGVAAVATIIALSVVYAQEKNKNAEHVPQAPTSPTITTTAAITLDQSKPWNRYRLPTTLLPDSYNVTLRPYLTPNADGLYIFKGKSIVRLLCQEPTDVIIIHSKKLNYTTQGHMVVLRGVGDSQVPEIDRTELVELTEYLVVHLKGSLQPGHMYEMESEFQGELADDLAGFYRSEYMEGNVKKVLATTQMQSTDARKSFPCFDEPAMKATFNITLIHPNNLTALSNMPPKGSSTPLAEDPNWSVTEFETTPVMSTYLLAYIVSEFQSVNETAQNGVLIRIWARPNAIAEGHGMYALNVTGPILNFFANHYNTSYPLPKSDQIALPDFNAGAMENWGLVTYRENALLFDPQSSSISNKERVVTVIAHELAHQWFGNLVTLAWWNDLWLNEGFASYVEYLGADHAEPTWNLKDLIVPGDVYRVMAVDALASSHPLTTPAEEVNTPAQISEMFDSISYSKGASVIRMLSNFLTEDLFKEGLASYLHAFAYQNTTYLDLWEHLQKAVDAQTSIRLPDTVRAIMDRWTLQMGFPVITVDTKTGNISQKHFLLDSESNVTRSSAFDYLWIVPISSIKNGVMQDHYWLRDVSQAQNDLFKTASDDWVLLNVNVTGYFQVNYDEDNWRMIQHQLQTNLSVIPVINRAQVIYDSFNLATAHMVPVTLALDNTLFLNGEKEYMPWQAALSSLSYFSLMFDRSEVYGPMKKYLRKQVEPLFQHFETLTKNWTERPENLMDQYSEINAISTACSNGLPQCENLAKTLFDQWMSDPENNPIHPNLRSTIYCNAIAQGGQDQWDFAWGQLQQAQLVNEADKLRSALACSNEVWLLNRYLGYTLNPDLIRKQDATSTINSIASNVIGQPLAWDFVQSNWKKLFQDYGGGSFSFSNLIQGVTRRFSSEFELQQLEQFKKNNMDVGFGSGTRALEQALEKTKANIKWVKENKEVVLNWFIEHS
Method in brief: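 APN preincubated 15 min at 25 °C with varied inhibitor levels in 50 mM Tris-HCl pH 7.4. […] Reaction run 15 min, stopped with HCl. Released [3H]Tyr separated on polystyrene beads and counted by liquid scintillation. Thiols dissolved with DTT (100 equiv). Ki derived from IC50 via Cheng-Prusoff, competitive inhibition assumed. Three experiments, triplicate.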

Row | SMILES | Ki [nM]
2 | NC(CS)CCP(=O)(O)O (centres undefined) | 12000
3 | NC(CS)CCCP(=O)(O)O (centres undefined) | 3700
4 | N[C@H](CS)CCS(=O)(=O)O | 25000
5 | N[C@H](CS)CCCS(=O)(=O)O | 1900
6 | NC(CS)CC(C(=O)O)C(=O)O (centres undefined) | 4500
7 | NC(CS)CCCCC(=O)O (centres undefined) | 280

Now from value to molecule:

Row | Ki [nM] | SMILES
8 | 15500 | N[C@@H](CS)CCCC(=O)O
9 | 4000 | CC(C[C@H](N)CS)C(=O)O (some centres undefined)
10 | 2800 | CC(CC(N)CS)C(=O)O (centres undefined)
11 | 600 | NC(CS)CCC(C(=O)O)C(=O)O (centres undefined)
12 | 330 | N[C@H](CS)CCCC(=O)O
13 | 37 | N[C@H](CS)CCCC(=O)NO
14 | 32 | N[C@H](CS)CCCS
